Hits are enriched below; roughly 3.1% of the tested compounds scored in any of these assays.
MEKK2 WT-MEK5: modulators of MEK5 binding to wildtype MEKK2, primary screen, biochemical, multiplex bead flow cytometry, Alexa488-MEK5. 1.1% of 290,000 active. Alexa488-MEK5 binding to MEKK2 WT; actives lie on both sides. Mitogen-activated protein kinase kinase kinase 2 (Homo sapiens), Q9Y2U5. binding response (% of control), % at 10 µM; in the data active means binding response below about 67% or above about 130%
UBC13 inh: UBC13 polyubiquitin chain formation inhibitors, primary screen, biochemical, TR-FRET, uHTS. Ubiquitin-conjugating enzyme E2 N (Homo sapiens), P61088. 0.47% of 330,000 active. inhibition, % at 20 µM; in the data active means inhibition above about 45%, passing the limit was not always enough
MEKK2 mut-MEK5: MEK5 binding signal on mutant MEKK2 PB1, primary screen, biochemical, multiplex bead flow cytometry, Alexa488-MEK5. Alexa488-MEK5 binding to MEKK2 mutant. percent response, % at 10 µM. 0.35% of 290,000 active; in the data active means percent response above about 24%, passing the limit was not always enough
Apaf-1 inh: inhibitors of human Apaf-1 apoptosome, primary screen, biochemical, DEVD-Rh110 fluorescence, uHTS. 0.71% of 330,000 active. inhibition, % at 20 µM. reconstituted apoptosome caspase-3 activity. Apoptotic protease-activating factor 1 (Homo sapiens), O14727. AID 489030, 2010; active means inhibition of at least 40% at 20 µM
Target sequence (O14727 whole entry, looked up): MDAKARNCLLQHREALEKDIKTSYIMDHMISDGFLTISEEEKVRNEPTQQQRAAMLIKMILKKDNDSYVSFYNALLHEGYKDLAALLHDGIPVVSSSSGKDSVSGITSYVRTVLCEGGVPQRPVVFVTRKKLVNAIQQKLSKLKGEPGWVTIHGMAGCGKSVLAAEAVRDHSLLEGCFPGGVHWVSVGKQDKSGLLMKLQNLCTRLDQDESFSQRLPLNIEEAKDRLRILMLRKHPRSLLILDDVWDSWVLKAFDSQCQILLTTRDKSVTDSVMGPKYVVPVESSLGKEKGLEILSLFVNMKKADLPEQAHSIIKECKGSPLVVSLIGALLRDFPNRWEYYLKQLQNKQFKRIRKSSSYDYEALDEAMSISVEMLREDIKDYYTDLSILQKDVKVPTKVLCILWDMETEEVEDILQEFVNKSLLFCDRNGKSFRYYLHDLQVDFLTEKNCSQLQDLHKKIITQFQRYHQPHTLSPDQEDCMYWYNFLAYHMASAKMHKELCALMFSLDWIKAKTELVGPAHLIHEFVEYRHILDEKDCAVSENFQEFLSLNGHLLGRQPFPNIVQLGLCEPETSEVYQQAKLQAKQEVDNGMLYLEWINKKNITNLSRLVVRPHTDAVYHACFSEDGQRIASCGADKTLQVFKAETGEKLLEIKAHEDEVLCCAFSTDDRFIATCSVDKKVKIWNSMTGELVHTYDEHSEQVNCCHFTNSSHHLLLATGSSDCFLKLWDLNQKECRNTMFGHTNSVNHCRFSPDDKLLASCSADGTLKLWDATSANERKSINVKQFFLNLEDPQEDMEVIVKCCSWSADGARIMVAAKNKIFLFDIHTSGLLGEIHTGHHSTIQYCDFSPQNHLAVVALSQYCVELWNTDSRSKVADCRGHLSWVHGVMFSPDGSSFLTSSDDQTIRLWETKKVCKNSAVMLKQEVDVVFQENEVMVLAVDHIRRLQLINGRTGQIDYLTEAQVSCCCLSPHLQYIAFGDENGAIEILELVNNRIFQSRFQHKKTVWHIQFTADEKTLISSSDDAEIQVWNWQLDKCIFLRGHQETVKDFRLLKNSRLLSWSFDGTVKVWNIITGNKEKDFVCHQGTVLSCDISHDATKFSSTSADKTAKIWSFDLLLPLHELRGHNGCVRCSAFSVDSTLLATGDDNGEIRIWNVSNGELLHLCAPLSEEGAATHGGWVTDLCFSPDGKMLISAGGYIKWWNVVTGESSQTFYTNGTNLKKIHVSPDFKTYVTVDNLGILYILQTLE
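System: reconstituted apoptosome with Apaf-1, cytochrome c, caspase-9, procaspase-3, dATP; Signal: Rh110 fluorescence intensity; Schedule: 30 min compound preincubation, 50 min activation, room temperature; Reagent: cytochrome c trigger plus (Z-DEVD)2-Rh110 caspase-3 substrate.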
PREPL inh: PREPL enzyme inhibitors, primary screen, biochemical, fluorescence polarization; Prolyl endopeptidase-like (Homo sapiens), Q4J6C6; recombinant PREPL, fluorescence polarization activity-based probe; inhibition, % at 5.96 µM; 0.68% of 320,000 active; AID 2751, 2010; in the data active means inhibition above about 43%
MEKK3 PB1 HTS: modulators of MEKK3-MEK5 PB1 binding, primary screen, biochemical, wildtype MEKK3, multiplex bead flow cytometry, Alexa488-MEK5; Mitogen-activated protein kinase kinase kinase 3 (Homo sapiens), Q99759; bead-based flow cytometry, Alexa488-MEK5 binding to MEKK3; actives lie on both sides; 0 = blocked by unlabeled MEK5, 100 = vehicle; binding response (% of control), % at 10 µM; 1.4% of 290,000 active;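 active means binding response more than 3 SD above or below the average of its plate-row segment, actives on both sides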;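 further: Alexa488 bead fluorescence after subtracting the streptavidin-only scavenger bead signal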
MEKK2wt confirm: modulators of MEK5 binding to wildtype MEKK2, confirmation, biochemical, single concentration, multiplex bead flow cytometry | shares compounds with MEKK3 PB1 HTS | Alexa488-MEK5 binding to MEKK2 WT; actives lie on both sides | binding response (% of control), % at 10 µM | 2.4% of 5,900 active | AID 1892, 2009; in the data active means binding response below about 16% or above about 210%; inactive means in between
MEKK2mut-MEK5: mutant MEKK2 PB1-MEK5 binding signal retest – biochemical, single concentration, multiplex bead flow cytometry, confirmation; shares compounds with MEKK3 PB1 HTS; Alexa488-MEK5 binding to MEKK2 mutant; percent response, % at 10 µM; 2% of 5,900 active; AID 1893, 2009; in the data active means percent response mostly above about 71%, no sharp cut-off; inactive means mostly below about 38%;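 further: higher means compound restores mutant binding toward wildtype level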
MEKK3 confirm: MEKK3 wild-type PB1 binding to MEK5, inhibitors, confirmation, biochemical, bead multiplex flow cytometry, single concentration, wildtype | binding response (% of control), % at 10 µM | Alexa488-MEK5 binding to MEKK3; hits give low values | shares compounds with MEKK3 PB1 HTS | 1.8% of 5,900 active;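 active means binding response below 72% of control, or above a set upper limit, though filed actives all read lower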
A number is an active result; . = inactive; / = not tested or not shown; [ ] = dose if it differs, or a comment.

SMILES | MEKK2 WT-MEK5 | UBC13 inh | MEKK2 mut-MEK5 | Apaf-1 inh | PREPL inh | MEKK3 PB1 HTS | MEKK2wt confirm | MEKK2mut-MEK5 | MEKK3 confirm
Cc1csc(Sc2nc3c(c(=O)[nH]c(=O)n3C)n2CCCc2ccccc2)n1 | 1.0[inhibitor] | . | . | . | . | 2.0[inhibitor] | . | . | .
Cc1cccc(NC(=O)CN(CC2CCCO2)C(=O)c2oc3ccccc3c2C)c1C (centres undefined) | / | . | / | . | . | / | / | / | /
Cc1[nH]c2ccc(F)cc2c1CCNC(=O)C1CCCCC1C(=O)OCC(F)(F)F (centres undefined) | . | . | . | . | . | 153 | . | . | .
CC1CCN(S(=O)(=O)c2ccc(C(=O)N3CCCC3C(=O)O)cc2)CC1 (centres undefined) | / | . | / | . | . | / | / | / | /
CCOc1ccc(NCC(=O)c2ccc(C)cc2)cc1 | . | . | . | . | . | . | / | / | /
CC(=O)c1ccc(N2CCc3ccccc3C2)c([N+](=O)[O-])c1 | . | . | . | . | . | 72.0[inhibitor] | . | . | .
CC(/C=N/n1c(-c2ccco2)n[nH]c1=S)=C\c1ccccc1 | . | . | . | . | . | 134 | . | . | .
COc1ccc(S(=O)(=O)N2CCOC2CNC(=O)C(=O)NCCCN2CCOCC2)cc1OC (centres undefined) | . | . | . | . | . | . | / | / | /
CN(C)C(=O)/C(C#N)=C\c1cc(Br)c(Sc2ccc(Cl)cc2)o1 | . | / | . | / | . | 132 | . | . | .
O=C(COC(=O)Cc1ccc(F)cc1)NCc1ccco1 | . | . | . | . | . | . | / | / | /
Cc1ccc(C(C)C)c(OCC(=O)NNCC(=O)Nc2cccc(F)c2)c1 | / | . | / | . | . | / | / | / | /
CC(C)COc1cccc(C(=O)N(C)CC(=O)Nc2cccc3ccccc23)c1 | / | . | / | . | . | / | / | / | /
Cc1cc(N2CCC(N(C)C3CCCC3)CC2)nc2cc(O)ccc12 | 142 | . | 24 | . | . | . | . | . | .
CCOc1ccc(NC(=O)COC(=O)Cc2ccsc2)cc1 | / | . | / | . | . | / | / | / | /
CCOCc1nnc(NC(=O)c2c(OC)cccc2OC)s1 | 137 | . | . | . | . | . | . | . | .
COc1ccc(CCC(C)NCCc2ccc(Cl)cc2Cl)cc1 (centres undefined) | 152 | . | . | . | . | . | . | . | .
CCOc1ccc(CCNC(=O)COC(=O)c2ccc(Br)o2)cc1OCC | / | . | / | . | . | / | / | / | /
CCCOc1ccc(C2NC(=O)NC2=O)cc1 (centres undefined) | . | . | . | . | . | 123.0 | . | . | .
CSc1ccccc1NC(=O)CN(C)C(C)C(=O)NCc1ccc2c(c1)OCO2 (centres undefined) | / | . | / | . | . | / | / | / | /
O=C1c2ccccc2[C@@H]2C[C@@H](O)[C@H](Nc3cccc(C(F)(F)F)c3)CCN12 | / | / | / | . | / | / | / | / | /
COc1ccc(OC)c(-c2nc(C(=O)NC3CCN(Cc4ccccc4)CC3)cc3c2[nH]c2ccccc23)c1 | 146 | . | 24 | . | . | . | . | . | .
CS(=O)(=O)c1ccc(Cl)c(NC(=O)CN2CCCC2c2ccc3c(c2)OCCCO3)c1 (centres undefined) | / | . | / | . | . | / | / | / | /
Oc1ccc(-c2c(-c3ccsc3)sc3ccccc23)cc1 | . | . | . | . | . | . | / | / | /
O=C(Cc1cccs1)NCCSc1c(-c2ccc(Cl)cc2)[nH]c2ccccc12 | 2.0[inhibitor] | . | . | . | . | 1.0[inhibitor] | . | . | .
COC(=O)c1ccc(CNC(=O)Cn2cnc3c(OCc4ccccc4)ncnc32)cc1 | / | . | / | . | . | / | / | / | /
SMILES | MEKK2 WT-MEK5 | UBC13 inh | MEKK2 mut-MEK5 | Apaf-1 inh | PREPL inh | MEKK3 PB1 HTS | MEKK2wt confirm | MEKK2mut-MEK5 | MEKK3 confirm
CC(=O)Nc1ccc(NC(=O)C(C)Oc2ccc(C)nc2[N+](=O)[O-])cc1 (centres undefined) | / | . | / | . | . | / | / | / | /
COCCn1c(SCC(=O)Nc2nnc(C)s2)nnc1-c1ccoc1C | . | . | . | . | . | 129 | . | . | .
CCOC(=O)CSc1c(-c2ccc(Cl)cc2)[nH]c2ccccc12 | . | . | . | . | . | 155 | . | . | .
Cc1ccc(C2=NC3(CCCCC3)NC2=S)cc1 | . | . | . | . | . | . | / | / | /
Cc1cccc(NCc2cc(Cl)ccc2O)n1 | . | . | . | . | . | 82[inhibitor] | . | . | .
CCOC(=O)Cc1csc(NC(=O)c2cc(-c3ccncc3)nc3ccccc23)n1 | / | . | / | . | . | / | / | / | /
O=C(CN1C(=O)NC2(CCCCC2)C1=O)NCc1cccs1 | . | . | . | . | . | 154 | . | . | .
C#CCOCCOCCOCCNc1nc(N2CCN(C(=O)[C@H](CCCCN)n3cc([C@@H](N)CO)nn3)CC2)nc(N2CCN(C(=O)[C@H](Cc3ccc(O)cc3)n3cc([C@@H](N)CC(C)C)nn3)CC2)n1 | . | . | . | . | . | . | / | / | /
C#CCOCCOCCOCCNc1nc(N2CCN(C(=O)Cn3cc(CCCN=C(N)N)nn3)CC2)nc(N2CCN(C(=O)[C@H]([C@@H](C)CC)n3cc(CCCCN)nn3)CC2)n1 | / | . | / | . | . | / | / | / | /
OCCN(CC(O)COc1ccccc1)CC(O)Cn1ccc2ccccc21 (centres undefined) | . | . | . | . | . | 134.0 | . | . | .
Oc1[nH]c2ccccc2c1N=NC(=S)NCCc1ccccc1 | . | / | . | / | . | 130 | . | . | .
CC(=O)OCC(=O)C1=CCC2C3CCC4=CC(=O)C=CC4(C)C3(F)C(OC(C)=O)CC12C (centres undefined) | 37[inhibitor] | . | . | . | . | 62[inhibitor] | . | . | .
O=C(Nc1ccccc1Cl)c1ccc(=O)[nH]n1 | . | . | . | . | . | . | / | / | /
CCC(=C(c1ccc(OC)cc1)c1ccc(OC)cc1)c1cn(CC(O)CN(CCO)CCO)c2ccccc12 (centres undefined) | 149 | . | . | . | . | . | . | . | .
Cc1nnc(SCC(=O)NNC(=O)C(C)C)[nH]c1=O | . | . | . | . | . | 134 | . | . | .
Cn1c(SCC(=O)N2CCCCCC2)nc2c(c1=O)SCC2 | . | . | . | . | . | . | / | / | /
COC/C=C/C1=CC2=CC(=O)C(C)(OC(=O)c3ccco3)C(=O)C2=CO1 (centres undefined) | 72[inhibitor] | . | . | . | . | . | . | . | .
CN1C(=CC=C2C=C(I)C(=O)C(I)=C2)C(C)(C)c2ccccc21 | -1.0[inhibitor] | / | . | / | / | 40[inhibitor] | . | . | 68
